Experimental data published in ChEMBL document CHEMBL1142492 (J Med Chem, 2008).

What was measured:
[1] = target: Myosin light chain kinase 2, skeletal/cardiac muscle (Homo sapiens) (UniProt Q9H1R3); assay: Inhibition of MYLK2 at 3 uM
[2] = target: Cyclin-dependent kinase 17 (Homo sapiens) (UniProt Q00537); assay: Inhibition of PCTK2 at 3 uM
[3] = target: Neuropeptide Y receptor type 2 (Homo sapiens) (UniProt P49146); assay: Inhibition of human neuropeptide Y Y2 receptor at 3 uM
[4] = target: Phosphatidylinositol 4-phosphate 5-kinase type-1 alpha (Homo sapiens) (UniProt Q99755); assay: Inhibition of PIP5K1A at 3 uM
[5] = target: Serine/threonine-protein kinase PLK4 (Homo sapiens) (UniProt O00444); assay: Inhibition of PLK4 at 3 uM
Sequence of Serine/threonine-protein kinase PLK4 (Homo sapiens) (O00444 whole entry): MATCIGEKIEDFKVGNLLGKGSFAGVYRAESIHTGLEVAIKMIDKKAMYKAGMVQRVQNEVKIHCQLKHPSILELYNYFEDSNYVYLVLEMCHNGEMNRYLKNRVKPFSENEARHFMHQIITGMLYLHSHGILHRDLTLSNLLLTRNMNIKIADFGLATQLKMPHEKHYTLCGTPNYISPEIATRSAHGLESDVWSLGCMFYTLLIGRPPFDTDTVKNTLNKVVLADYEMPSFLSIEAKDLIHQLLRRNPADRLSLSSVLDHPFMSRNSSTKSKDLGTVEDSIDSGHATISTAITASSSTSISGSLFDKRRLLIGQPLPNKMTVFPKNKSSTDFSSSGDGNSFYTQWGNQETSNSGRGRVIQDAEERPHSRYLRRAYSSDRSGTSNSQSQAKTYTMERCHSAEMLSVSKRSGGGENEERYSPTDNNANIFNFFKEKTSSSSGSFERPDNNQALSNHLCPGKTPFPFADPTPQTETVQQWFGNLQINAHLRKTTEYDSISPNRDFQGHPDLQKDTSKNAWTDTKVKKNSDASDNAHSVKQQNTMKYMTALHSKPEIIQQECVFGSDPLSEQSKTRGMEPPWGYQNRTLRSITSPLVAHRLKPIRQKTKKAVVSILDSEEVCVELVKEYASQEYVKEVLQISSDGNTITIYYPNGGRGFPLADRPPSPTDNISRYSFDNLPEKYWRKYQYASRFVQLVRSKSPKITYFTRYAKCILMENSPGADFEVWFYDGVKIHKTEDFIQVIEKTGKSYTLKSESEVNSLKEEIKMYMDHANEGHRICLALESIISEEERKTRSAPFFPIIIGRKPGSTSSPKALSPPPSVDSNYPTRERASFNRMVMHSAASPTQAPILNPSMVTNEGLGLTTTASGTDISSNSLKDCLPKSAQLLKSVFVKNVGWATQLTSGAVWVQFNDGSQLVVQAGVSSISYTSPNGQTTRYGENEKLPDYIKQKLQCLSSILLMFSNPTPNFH

[6] = target: Focal adhesion kinase 1 (Homo sapiens) (UniProt Q05397); assay: Inhibition of PTK2 at 3 uM
[7] = target: TRAF2 and NCK-interacting protein kinase (Homo sapiens) (UniProt Q9UKE5); assay: Inhibition of TNIK at 3 uM
Sequence of TRAF2 and NCK-interacting protein kinase (Homo sapiens) (Q9UKE5 whole entry, looked up): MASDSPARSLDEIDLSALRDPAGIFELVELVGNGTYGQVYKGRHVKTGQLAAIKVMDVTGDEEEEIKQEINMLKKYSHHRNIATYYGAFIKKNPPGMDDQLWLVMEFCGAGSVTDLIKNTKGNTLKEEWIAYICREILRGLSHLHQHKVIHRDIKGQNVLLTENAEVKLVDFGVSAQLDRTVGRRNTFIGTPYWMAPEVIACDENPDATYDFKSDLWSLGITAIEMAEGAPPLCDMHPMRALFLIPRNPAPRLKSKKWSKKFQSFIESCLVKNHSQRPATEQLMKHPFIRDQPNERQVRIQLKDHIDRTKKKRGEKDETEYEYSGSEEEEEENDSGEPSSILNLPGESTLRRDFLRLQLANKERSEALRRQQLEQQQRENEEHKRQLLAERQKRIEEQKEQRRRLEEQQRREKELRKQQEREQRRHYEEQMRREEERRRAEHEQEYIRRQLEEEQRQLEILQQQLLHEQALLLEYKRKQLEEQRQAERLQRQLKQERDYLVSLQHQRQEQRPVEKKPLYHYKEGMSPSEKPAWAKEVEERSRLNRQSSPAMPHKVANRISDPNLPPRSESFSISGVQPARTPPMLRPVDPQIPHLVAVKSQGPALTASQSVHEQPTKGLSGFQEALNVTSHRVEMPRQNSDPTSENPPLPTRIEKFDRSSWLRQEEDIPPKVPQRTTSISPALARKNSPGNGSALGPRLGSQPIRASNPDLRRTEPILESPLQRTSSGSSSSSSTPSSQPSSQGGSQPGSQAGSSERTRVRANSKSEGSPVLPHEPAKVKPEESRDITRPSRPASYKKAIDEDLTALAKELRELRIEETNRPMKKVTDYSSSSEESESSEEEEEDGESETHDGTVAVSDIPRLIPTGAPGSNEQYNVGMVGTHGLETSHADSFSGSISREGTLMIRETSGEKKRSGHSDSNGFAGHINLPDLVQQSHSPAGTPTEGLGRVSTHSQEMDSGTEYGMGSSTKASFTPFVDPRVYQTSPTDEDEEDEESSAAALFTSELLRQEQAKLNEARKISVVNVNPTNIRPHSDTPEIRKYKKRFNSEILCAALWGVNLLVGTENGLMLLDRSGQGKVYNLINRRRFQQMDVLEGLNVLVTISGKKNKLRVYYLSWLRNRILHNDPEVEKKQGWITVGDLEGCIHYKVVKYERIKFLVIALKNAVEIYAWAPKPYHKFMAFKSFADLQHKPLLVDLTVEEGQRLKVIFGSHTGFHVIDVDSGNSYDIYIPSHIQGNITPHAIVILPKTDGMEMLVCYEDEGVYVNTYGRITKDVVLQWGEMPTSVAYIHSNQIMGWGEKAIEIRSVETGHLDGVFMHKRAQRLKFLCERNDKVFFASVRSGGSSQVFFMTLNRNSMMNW

[8] = target: STE20-like serine/threonine-protein kinase (Homo sapiens) (UniProt Q9H2G2); assay: Inhibition of SLK at 3 uM
[9] = target: Mitogen-activated protein kinase 14 (Homo sapiens) (UniProt Q16539); assay: Inhibition of p38-alpha at 3 uM
[10] = target: Cyclin-dependent kinase 8 (Homo sapiens) (UniProt P49336); assay: Inhibition of CDK8 at 3 uM
Rattus norvegicus = species on record: Rattus norvegicus; settings: 3 uM
[11] = target: Epidermal growth factor receptor (Homo sapiens) (UniProt P04626+P00533+Q15303+P21860); assay: Inhibition of EGFR L747-E749del,A750P mutant at 3 uM; type: protein assay
[12] = target: Histamine H2 receptor (Homo sapiens) (UniProt P25021); assay: Inhibition of human histamine H2 receptor at 3 uM
Procedure, shortened: (§1)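 Counter-screen binding/enzyme panel at single 3 μM, n=2; results as percent inhibition. Species per target as listed (rat NMDA, GABAA sites; human receptors, transporters; rabbit ACE).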

[13] = target: MAP kinase-interacting serine/threonine-protein kinase 1 (Homo sapiens) (UniProt Q9BUB5); assay: Inhibition of MKNK1 at 3 uM
[14] = target: Protein-tyrosine kinase 6 (Homo sapiens) (UniProt Q13882); assay: Inhibition of PTK6 at 3 uM
Sequence of Protein-tyrosine kinase 6 (Homo sapiens) (Q13882 whole entry, looked up, canonical isoform): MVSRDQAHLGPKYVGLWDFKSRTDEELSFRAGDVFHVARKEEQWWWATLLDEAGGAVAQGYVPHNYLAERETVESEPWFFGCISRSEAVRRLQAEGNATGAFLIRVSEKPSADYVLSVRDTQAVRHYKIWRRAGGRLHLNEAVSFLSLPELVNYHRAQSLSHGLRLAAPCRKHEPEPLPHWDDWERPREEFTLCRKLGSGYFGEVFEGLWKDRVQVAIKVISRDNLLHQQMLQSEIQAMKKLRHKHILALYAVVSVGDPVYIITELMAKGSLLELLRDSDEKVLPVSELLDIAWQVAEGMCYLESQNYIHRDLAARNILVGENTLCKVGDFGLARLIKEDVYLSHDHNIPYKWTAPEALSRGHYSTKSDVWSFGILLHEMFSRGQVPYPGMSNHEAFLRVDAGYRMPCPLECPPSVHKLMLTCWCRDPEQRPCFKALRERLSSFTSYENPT

[15] = target: Phosphatidylinositol 4,5-bisphosphate 3-kinase catalytic subunit beta isoform (Homo sapiens) (UniProt P42338); assay: Inhibition of PIK3CB at 3 uM
[16] = target: Mitogen-activated protein kinase 1 (Homo sapiens) (UniProt P28482); assay: Inhibition of ERK2 at 3 uM
Sequence of Mitogen-activated protein kinase 1 (Homo sapiens) (P28482 whole entry): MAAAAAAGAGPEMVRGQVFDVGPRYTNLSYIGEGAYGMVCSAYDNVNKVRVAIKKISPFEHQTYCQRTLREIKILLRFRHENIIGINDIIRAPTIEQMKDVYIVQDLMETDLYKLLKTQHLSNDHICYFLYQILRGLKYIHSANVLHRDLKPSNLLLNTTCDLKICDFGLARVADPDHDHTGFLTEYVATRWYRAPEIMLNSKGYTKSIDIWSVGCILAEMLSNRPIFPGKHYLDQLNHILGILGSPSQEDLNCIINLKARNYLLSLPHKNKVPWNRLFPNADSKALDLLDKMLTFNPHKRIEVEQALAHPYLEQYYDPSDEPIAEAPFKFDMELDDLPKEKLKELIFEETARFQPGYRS
Procedure, shortened: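 Single-concentration kinase panel scoring: each value is the percentage of enzyme activity remaining relative to a DMSO-only control. An activity statistically indistinct from DMSO control was scored "no hit".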

[17] = target: Interleukin-1 receptor-associated kinase 3 (Homo sapiens) (UniProt Q9Y616); assay: Inhibition of IRAK3 at 3 uM
Sequence of Interleukin-1 receptor-associated kinase 3 (Homo sapiens) (Q9Y616 whole entry): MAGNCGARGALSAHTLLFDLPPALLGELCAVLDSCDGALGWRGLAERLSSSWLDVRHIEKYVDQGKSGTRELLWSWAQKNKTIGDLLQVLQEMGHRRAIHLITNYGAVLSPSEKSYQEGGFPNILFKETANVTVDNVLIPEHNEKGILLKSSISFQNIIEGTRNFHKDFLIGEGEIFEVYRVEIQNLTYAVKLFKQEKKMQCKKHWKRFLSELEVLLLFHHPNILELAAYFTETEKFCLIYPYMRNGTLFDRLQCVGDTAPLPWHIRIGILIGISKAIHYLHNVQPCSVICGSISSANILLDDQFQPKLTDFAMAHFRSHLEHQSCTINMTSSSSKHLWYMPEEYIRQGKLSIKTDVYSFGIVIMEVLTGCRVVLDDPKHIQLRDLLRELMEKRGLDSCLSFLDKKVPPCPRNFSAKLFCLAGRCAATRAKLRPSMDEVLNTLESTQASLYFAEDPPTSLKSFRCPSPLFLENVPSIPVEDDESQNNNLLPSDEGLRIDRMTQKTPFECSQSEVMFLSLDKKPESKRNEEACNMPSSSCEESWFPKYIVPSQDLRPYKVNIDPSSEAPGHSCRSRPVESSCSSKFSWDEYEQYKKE

[18] = target: Substance-P receptor (Homo sapiens) (UniProt P25103); assay: Inhibition of human NK1 receptor at 3 uM; procedure, shortened: as §1
[19] = target: Bone morphogenetic protein receptor type-1B (Homo sapiens) (UniProt O00238); assay: Inhibition of BMPR1B at 3 uM
[20] = target: Protein kinase C epsilon type (Homo sapiens) (UniProt Q02156); assay: Inhibition of PRKCE at 3 uM
Sequence of Protein kinase C epsilon type (Homo sapiens) (Q02156 whole entry): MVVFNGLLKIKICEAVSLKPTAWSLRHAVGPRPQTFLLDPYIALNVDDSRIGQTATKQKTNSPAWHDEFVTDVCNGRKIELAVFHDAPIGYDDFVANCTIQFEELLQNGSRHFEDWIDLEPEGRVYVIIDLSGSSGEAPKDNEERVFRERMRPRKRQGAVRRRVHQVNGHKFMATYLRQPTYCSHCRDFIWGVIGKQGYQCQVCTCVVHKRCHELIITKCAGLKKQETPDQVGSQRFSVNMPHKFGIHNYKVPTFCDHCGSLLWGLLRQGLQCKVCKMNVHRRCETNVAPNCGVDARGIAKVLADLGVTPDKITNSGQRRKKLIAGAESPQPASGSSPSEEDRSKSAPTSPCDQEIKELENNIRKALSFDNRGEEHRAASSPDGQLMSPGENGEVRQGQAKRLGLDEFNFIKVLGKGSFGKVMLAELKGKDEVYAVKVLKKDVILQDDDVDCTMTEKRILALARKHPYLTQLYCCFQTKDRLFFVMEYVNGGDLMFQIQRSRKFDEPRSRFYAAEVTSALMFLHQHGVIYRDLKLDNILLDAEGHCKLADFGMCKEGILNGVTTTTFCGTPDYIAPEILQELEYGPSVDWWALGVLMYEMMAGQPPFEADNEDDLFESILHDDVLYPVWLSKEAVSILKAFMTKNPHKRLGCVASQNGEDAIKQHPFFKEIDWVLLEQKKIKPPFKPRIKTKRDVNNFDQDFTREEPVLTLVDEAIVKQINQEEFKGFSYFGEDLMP

[21] = tested on: Mast/stem cell growth factor receptor Kit (Homo sapiens), P10721 [V559D]; assay: Inhibition of KIT V559D mutant at 3 uM
[22] = target: Cyclin-dependent kinase 19 (Homo sapiens) (UniProt Q9BWU1); assay: Inhibition of CDK11 at 3 uM
[23] = target: Cyclin-dependent kinase 11B (Homo sapiens) (UniProt P21127); assay: Inhibition of CDC2L1 at 3 uM
[24] = target: Tyrosine-protein kinase ZAP-70 (Homo sapiens) (UniProt P43403); assay: Inhibition of ZAP70 at 3 uM
[25] = target: Membrane-associated tyrosine- and threonine-specific cdc2-inhibitory kinase (Homo sapiens) (UniProt Q99640); assay: Inhibition of PKMYT1 at 3 uM

Sequence of Myosin light chain kinase 2, skeletal/cardiac muscle (Homo sapiens) (Q9H1R3 whole entry): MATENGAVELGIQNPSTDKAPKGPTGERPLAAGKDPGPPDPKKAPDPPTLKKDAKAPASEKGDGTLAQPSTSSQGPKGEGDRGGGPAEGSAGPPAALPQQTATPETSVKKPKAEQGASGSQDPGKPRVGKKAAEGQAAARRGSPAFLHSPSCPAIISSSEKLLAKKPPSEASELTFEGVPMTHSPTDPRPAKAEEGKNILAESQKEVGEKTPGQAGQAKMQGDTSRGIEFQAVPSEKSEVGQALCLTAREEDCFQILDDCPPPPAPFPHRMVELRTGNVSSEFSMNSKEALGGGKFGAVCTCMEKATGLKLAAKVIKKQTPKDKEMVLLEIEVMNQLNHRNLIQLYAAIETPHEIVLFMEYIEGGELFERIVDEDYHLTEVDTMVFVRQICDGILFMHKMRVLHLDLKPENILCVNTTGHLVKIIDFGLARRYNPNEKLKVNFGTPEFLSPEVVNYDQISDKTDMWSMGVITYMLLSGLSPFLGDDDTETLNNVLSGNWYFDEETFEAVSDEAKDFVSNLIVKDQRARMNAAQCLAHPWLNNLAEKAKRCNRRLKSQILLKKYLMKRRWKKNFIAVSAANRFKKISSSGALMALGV

For `CN(C)CCOc1cc(-c2cn[nH]c2)ccc1NC(=O)C1COc2ccccc2O1` (stereo unspecified) [SR-3677], the inhibition [1] was less than 10%, the inhibition [2] was less than 10% and the inhibition [3] was 0%. For the same compound, the inhibition [4] was less than 10%, the inhibition [5] was less than 10% and the inhibition [6] was less than 10%. The inhibition [7] was less than 10%, the inhibition [8] was less than 10% and the inhibition [9] was less than 10%. The inhibition [10] was less than 10%, the inhibition (Rattus norvegicus) was 17% and the inhibition [11] was less than 10%. The inhibition [12] was 1%, the inhibition [13] was less than 10% and the inhibition [14] was less than 10%. It also gave an inhibition [15] of less than 10%, an inhibition [16] of less than 10% and an inhibition [17] of less than 10%. The inhibition [18] was -6%, the inhibition [19] was less than 10% and the inhibition [20] was less than 10%. It also gave an inhibition [21] of less than 10%, an inhibition [22] of less than 10% and an inhibition [23] of less than 10%. For the same compound, the inhibition [24] was less than 10% and the inhibition [25] was less than 10%.
